# Experimental data taken from ChEMBL document CHEMBL1811784, “Synthesis and SERCA activities of structurally simplified cyclopiazonic acid analogues” (Bioorg Med Chem, 2011).
# Experiment: Inhibition of Heliothis virescens SERCA expressed in Sf9 cells assessed as ATP depletion measured after 60 mins by luciferin/luciferase coupled reporter gene assay
# Outline: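 Microsomal membranes from Sf9 cells coinfected with baculovirus carrying full-length H. virescens SERCA (aa 2-1000), MOI 0.3, harvested after 3 days. 0.4 µg/mL enzyme with 0.05 mM ATP, inhibitor 3.2 nM–50 µM final, MOPS pH 7.5 buffer with Mg2+, Ca2+/EGTA, A23187. Remaining ATP read by luciferin/luciferase luminescence. Quadruplicates, normalized, sigmoid fit for IC50. Luciferase-only counterscreen run without SERCA.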
row,SMILES,IC50 [µM]
1,C/C(O)=C1\C(=O)[C@@H]2[C@H]3c4c[nH]c5cccc(c45)C[C@@H]3C(C)(C)N2C1=O,5
2,C/C(O)=C1\C(=O)[C@H]2[C@H]3c4c[nH]c5cccc(c45)C[C@H]3C(C)(C)N2C1=O,0.5
3,CC(O)=C1C(=O)N2[C@H]3CCCC[C@H]3C(C)(C)N2C1=O (mixture of isomers),40
4,CC(O)=C1C(=O)[C@H]2[C@H]3CCCC[C@H]3C(C)(C)N2C1=O (mixture of isomers),19.9
5,CC(O)=C1C(=O)[C@@H]2[C@H]3CCCC[C@H]3C(C)(C)N2C1=O (mixture of isomers),0.63
6,CC(C)(C)c1cc(O)c(C(C)(C)C)cc1O,0.13
7,CC(O)=C1C(=O)C2c3ccccc3C(C)(C)N2C1=O (mixture of isomers),> 50
8,CC(=O)C1=C(O)[C@@H]2[C@H]3c4c[nH]c5cccc(c45)C[C@H]3C(C)(C)N2C1=O [CYCLOPIAZONIC ACID],0.01
9,CC(O)=C1C(=O)C2Cc3ccccc3C(C)(C)N2C1=O (mixture of isomers),6.3
10,COC(=O)[C@H]1NC(C)(C)[C@@H]2Cc3cccc4[nH]cc(c34)[C@H]12,> 50
11,C/C(O)=C1\C(=O)[C@@H]2[C@H]3[C@@H]4C(=O)N(C)c5cccc(c54)C[C@H]3C(C)(C)N2C1=O [SPERADINE A],8
12,CC(O)=C1C(=O)N2c3ccccc3C(C)(C)N2C1=O (mixture of isomers),40
